According to ChEMBL document CHEMBL4257594 (J Med Chem, 2018):
Active and inactive are the calls of the source. No cut-off for these calls is given here.

Assays:
HUVEC [1] = experiment: Anti-angiogenic activity against HUVEC after 24 hrs by scintillation counting based [3H]-thymidine incorporation assay; type: functional, cell-based; details: Homo sapiens
Outline: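 HUVEC seeded at 2000 cells/well and left to settle overnight, then drug added in triplicate for 24 h. Mean ± SD of three independent experiments run in triplicate.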

Cytochrome P450 3A4 [2] = biological target: T1, Cytochrome P450 3A4 (Homo sapiens, UniProt P08684); experiment: (§1) Inhibition of human liver microsome CYP3A4 at 1 uM expressed in baculosomes using fluorogenic-DBOMF as substrate preincubated for 10 mins followed by substrate addition and measured after 60 mins by fluorescence based assay; type: ADME, microsomes; details: microsomes, 1 h, 1 µM
T1 sequence (P08684 whole entry): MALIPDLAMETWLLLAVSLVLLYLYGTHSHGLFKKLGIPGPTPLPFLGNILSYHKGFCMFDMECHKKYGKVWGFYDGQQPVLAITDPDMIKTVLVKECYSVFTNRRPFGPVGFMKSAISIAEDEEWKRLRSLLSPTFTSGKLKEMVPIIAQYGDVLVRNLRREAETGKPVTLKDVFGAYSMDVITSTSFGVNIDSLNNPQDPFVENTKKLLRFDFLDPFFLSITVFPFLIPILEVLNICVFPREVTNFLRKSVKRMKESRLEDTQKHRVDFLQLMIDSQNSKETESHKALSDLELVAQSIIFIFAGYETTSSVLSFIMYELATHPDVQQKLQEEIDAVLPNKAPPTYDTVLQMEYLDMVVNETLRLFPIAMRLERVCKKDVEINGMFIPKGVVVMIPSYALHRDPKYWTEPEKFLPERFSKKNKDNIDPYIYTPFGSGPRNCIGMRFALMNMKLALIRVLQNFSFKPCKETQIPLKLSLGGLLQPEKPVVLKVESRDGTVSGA
Outline: (§2)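 CYP3A4 baculosomes preincubated with drug at 1 µM for 10 min at 37 °C before Vivid green substrate added. Fluorescence (ex/em 485/520) read 60 min after substrate addition. Percent inhibition set against 10 μM ketoconazole as the 100% control; mean ± SD of three independent experiments run in triplicate.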

CYP3A4 = CYP3A4 (Homo sapiens, UniProt P08684); experiment: as §1; type: ADME, microsomes; details: recombinant CYP3A4 expressed in baculosomes, probe DBOMF (fluorogenic); outline: as §2
CYP3A4, sequence (P08684 whole entry): as above

[3] = biological target: Non-selective voltage-gated ion channel VDAC1 (Homo sapiens) (UniProt P21796); experiment: Binding affinity to VDAC1 (unknown origin) at 10 uM using itraconazole as probe by photoaffinity probe competitor assay
Non-selective voltage-gated ion channel VDAC1 (Homo sapiens), sequence (P21796 whole entry): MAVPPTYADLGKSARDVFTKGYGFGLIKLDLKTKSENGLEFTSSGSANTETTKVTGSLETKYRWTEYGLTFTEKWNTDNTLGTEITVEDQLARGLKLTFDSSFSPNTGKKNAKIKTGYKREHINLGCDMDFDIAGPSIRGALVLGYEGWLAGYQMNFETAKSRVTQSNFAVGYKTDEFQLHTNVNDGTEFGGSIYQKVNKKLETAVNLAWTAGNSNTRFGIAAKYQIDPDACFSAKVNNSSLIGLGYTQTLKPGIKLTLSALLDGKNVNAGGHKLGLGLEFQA

[4] = biological target: T2, NPC intracellular cholesterol transporter 1 (Homo sapiens) (UniProt O15118); experiment: Binding affinity to NPC1 in HUVEC assessed as increase in cholesterol accumulation in late endosome/lysosome at 0.2 uM after 14 hrs by filipin staining-based confocal microscopy; type: cell-based
T2 sequence (whole entry): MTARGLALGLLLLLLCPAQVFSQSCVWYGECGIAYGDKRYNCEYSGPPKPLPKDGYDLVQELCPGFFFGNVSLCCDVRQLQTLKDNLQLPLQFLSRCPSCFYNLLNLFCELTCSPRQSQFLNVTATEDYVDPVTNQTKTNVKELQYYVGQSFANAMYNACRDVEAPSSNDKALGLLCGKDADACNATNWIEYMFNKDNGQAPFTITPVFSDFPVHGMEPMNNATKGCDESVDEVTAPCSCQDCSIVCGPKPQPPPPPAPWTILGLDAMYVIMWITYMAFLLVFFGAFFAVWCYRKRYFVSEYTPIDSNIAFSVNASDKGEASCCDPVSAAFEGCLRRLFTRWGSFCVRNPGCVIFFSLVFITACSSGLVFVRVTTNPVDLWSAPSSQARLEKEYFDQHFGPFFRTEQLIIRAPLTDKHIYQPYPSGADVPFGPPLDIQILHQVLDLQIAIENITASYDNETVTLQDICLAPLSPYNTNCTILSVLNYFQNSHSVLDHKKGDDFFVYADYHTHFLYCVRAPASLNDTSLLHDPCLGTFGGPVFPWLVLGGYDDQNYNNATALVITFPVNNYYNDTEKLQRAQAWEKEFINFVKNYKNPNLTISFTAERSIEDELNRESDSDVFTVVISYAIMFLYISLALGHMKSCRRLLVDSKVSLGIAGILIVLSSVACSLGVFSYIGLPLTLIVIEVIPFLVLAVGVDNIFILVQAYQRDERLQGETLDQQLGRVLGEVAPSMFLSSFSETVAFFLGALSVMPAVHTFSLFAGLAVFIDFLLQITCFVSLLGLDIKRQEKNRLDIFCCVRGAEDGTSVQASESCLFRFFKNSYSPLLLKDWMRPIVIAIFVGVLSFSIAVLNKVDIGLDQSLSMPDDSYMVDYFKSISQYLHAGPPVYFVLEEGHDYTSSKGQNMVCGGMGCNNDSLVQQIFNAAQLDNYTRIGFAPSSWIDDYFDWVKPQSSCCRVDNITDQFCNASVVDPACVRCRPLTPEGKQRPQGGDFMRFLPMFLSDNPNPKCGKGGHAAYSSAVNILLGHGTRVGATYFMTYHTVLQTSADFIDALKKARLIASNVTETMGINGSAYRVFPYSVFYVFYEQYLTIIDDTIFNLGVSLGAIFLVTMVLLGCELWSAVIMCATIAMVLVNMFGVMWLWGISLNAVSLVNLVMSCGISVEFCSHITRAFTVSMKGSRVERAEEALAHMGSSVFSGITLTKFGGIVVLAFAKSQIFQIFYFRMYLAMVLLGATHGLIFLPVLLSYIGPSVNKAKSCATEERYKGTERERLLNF
Outline: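 Methods give HUVEC (2,000) on chamber slides, settled overnight, then 0.1 µM drug or DMSO for 14 h; legend gives 0.2 μM for 24 h. Cells fixed in 4% paraformaldehyde for 15 min, then stained with 50 µg/ml filipin for 1 h in the dark. Imaged by confocal microscopy at 360/460 nm.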

Cytochrome P450 3A4 [5] = biological target: T1, Cytochrome P450 3A4; experiment: Inhibition of human liver microsome CYP3A4 expressed in baculosomes using fluorogenic-DBOMF as substrate preincubated for 10 mins followed by substrate addition and measured after 60 mins by fluorescence based assay; type: ADME, microsomes
[6] = biological target: Non-selective voltage-gated ion channel VDAC1 (Homo sapiens) (UniProt P21796); experiment: Binding affinity to VDAC1 in HUVEC assessed as AMPK phosphorylation at Thr172 residue after 24 hrs by Western blot analysis; type: cell-based
[7] = biological target: Non-selective voltage-gated ion channel VDAC1 (Homo sapiens) (UniProt P21796); experiment: Binding affinity to VDAC1 in HUVEC assessed as ACC1 phosphorylation at Ser79 residue at 0.01 to 1 uM after 24 hrs by Western blot analysis; type: cell-based
Outline: (§3)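 HUVEC treated with 0.01, 0.03, 0.1, 0.3 or 1 μM drug, or DMSO, for 24 h. Lysed in RIPA buffer, protein normalized, then run on Western blot: 5% BSA block 1 h, primary antibody overnight at 4 °C, secondary 1 h, chemiluminescence imaging. Band gray value and area quantified; mean ± SD of three independent experiments.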

HUVEC [8] = experiment: Binding affinity to NPC1/VDAC1 in HUVEC assessed as reduction in mTOR phosphorylation at Ser2481 residue up to 1 uM after 24 hrs Western blot analysis; type: cell-based; details: Homo sapiens; outline: as §3
HUVEC [9] = experiment: Binding affinity to NPC1/VDAC1 in HUVEC assessed as reduction in mTOR-mediated S6K phosphorylation at Thr389 residue up to 1 uM after 24 hrs Western blot analysis; type: cell-based; details: Homo sapiens; outline: as §3
HUVEC [10] = experiment: Antiangiogenic activity in HUVEC assessed as inhibition of tube formation at 5 uM after 24 hrs by matrigel assay relative to control; type: functional; details: Homo sapiens
Outline: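 HUVEC (70,000 per well) plated on Matrigel-coated wells in medium containing drug or DMSO. After 24 h, stained with 2 μM calcein AM for 15 min, medium replaced, and tube networks imaged by fluorescence microscopy. Total tube length quantified from the images and compared with DMSO.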

Row | inhibition at 1 h, 1 µM (CYP3A4) [%] | Structure (SMILES) | IC50 (HUVEC [1]) [µM] | also measured
1 |  | CCC(C)n1ncn(-c2ccc(N3CCN(c4ccc(OC[C@@H]5COC(c6ccc(Cl)cc6Cl)O5)cc4)CC3)cc2)c1=O (mixture of isomers) | 0.328 | inhibition (INH) (Cytochrome P450 3A4 [2]): Not Active
2 | 30 | CCC(C)n1ncn(-c2ccc(N3CCN(c4ccc(OC[C@@H]5CO[C@@](Cn6cnc(C)n6)(c6ccc(Cl)cc6Cl)O5)cc4)CC3)cc2)c1=O (some centres undefined) | 0.272 | 
3 |  | CCC(C)n1ncn(-c2ccc(N3CCN(c4ccc(OC[C@@H]5CO[C@@](CN(C)C)(c6ccc(Cl)cc6Cl)O5)cc4)CC3)cc2)c1=O (some centres undefined) | 1.4 | inhibition (INH) (Cytochrome P450 3A4 [2]): Not Active
4 |  | CCC(C)n1ncn(-c2ccc(N3CCN(c4ccc(OC[C@@H]5CO[C@@](Cc6ccccc6)(c6ccc(Cl)cc6Cl)O5)cc4)CC3)cc2)c1=O (some centres undefined) | 0.513 | inhibition (INH) (Cytochrome P450 3A4 [2]): Not Active
5 | 91 | CCC(C)n1ncn(-c2ccc(N3CCN(c4ccc(OC[C@@H]5CO[C@@](CN6CCNCC6)(c6ccc(Cl)cc6Cl)O5)cc4)CC3)cc2)c1=O (some centres undefined) | 0.608 | 
6 | 99 | CCC(C)n1ncn(-c2ccc(N3CCN(c4ccc(OC[C@@H]5CO[C@@](Cn6ccnc6)(c6ccc(Cl)cc6Cl)O5)cc4)CC3)cc2)c1=O (some centres undefined) | 0.085 | 
7 | 27 | CCC(C)n1ncn(-c2ccc(N3CCN(c4ccc(OC[C@@H]5CO[C@@](Cn6nc(C)nc6C)(c6ccc(Cl)cc6Cl)O5)cc4)CC3)cc2)c1=O (some centres undefined) | 0.221 | 
8 |  | CCC(C)n1ncn(-c2ccc(N3CCN(c4ccc(OC[C@@H]5CO[C@@](CC6CCCC6)(c6ccc(Cl)cc6Cl)O5)cc4)CC3)cc2)c1=O (some centres undefined) | 0.512 | inhibition (INH) (Cytochrome P450 3A4 [2]): Not Active
9 | 23 | CCC(C)n1ncn(-c2ccc(N3CCN(c4ccc(OC[C@@H]5CO[C@@](Cn6ccnc6-c6ccccc6)(c6ccc(Cl)cc6Cl)O5)cc4)CC3)cc2)c1=O (some centres undefined) | 0.136 | Activity [3]: Active
10 | 2 | CCC(C)n1ncn(-c2ccc(N3CCN(c4ccc(OC[C@@H]5CO[C@@](Cn6cnnn6)(c6ccc(Cl)cc6Cl)O5)cc4)CC3)cc2)c1=O (some centres undefined) |  | Activity [4]: Active; Activity [3]: Active; EC50 (Cytochrome P450 3A4 [5]): > 20 µM; Activity [6]: Dose-dependent effect; Activity [7]: Active; Activity (HUVEC [8]): Active; Activity (HUVEC [9]): Active
11 | 3 | CCC(C)n1ncn(-c2ccc(N3CCN(c4ccc(OC[C@@H]5CO[C@@](CBr)(c6ccc(Cl)cc6Cl)O5)cc4)CC3)cc2)c1=O (some centres undefined) | 0.569 | 
12 | 6 | CCC(C)n1ncn(-c2ccc(N3CCN(c4ccc(OC[C@@H]5CO[C@@](Cn6ccnc6C(C)C)(c6ccc(Cl)cc6Cl)O5)cc4)CC3)cc2)c1=O (some centres undefined) | 0.084 | Activity [4]: Active
13 |  | CCC(C)n1ncn(-c2ccc(N3CCN(c4ccc(OC[C@@H]5CO[C@@](Cn6cccn6)(c6ccc(Cl)cc6Cl)O5)cc4)CC3)cc2)c1=O (some centres undefined) | 0.307 | inhibition (INH) (Cytochrome P450 3A4 [2]): Not Active
14 | 71 | CCC(C)n1ncn(-c2ccc(N3CCN(c4ccc(OC[C@@H]5CO[C@@](Cn6ccnc6C)(c6ccc(Cl)cc6Cl)O5)cc4)CC3)cc2)c1=O (some centres undefined) | 0.173 | 
15 | 98 | CCC(C)n1ncn(-c2ccc(N3CCN(c4ccc(OC[C@@H]5CO[C@@](Cn6cnc(C)c6)(c6ccc(Cl)cc6Cl)O5)cc4)CC3)cc2)c1=O (some centres undefined) | 0.102 | 
16 | 17 | CCC(C)n1ncn(-c2ccc(N3CCN(c4ccc(OC[C@@H]5CO[C@@](Cn6ncnn6)(c6ccc(Cl)cc6Cl)O5)cc4)CC3)cc2)c1=O (some centres undefined) | 0.124 | 
17 | 18 | CCC(C)n1ncn(-c2ccc(N3CCN(c4ccc(OC[C@@H]5CO[C@@](CN6CCN(C)CC6)(c6ccc(Cl)cc6Cl)O5)cc4)CC3)cc2)c1=O (some centres undefined) | 0.396 | 
18 | 23 | CCC(C)n1ncn(-c2ccc(N3CCN(c4ccc(OC[C@@H]5CO[C@@](Cn6c(C)cnc6C)(c6ccc(Cl)cc6Cl)O5)cc4)CC3)cc2)c1=O (some centres undefined) | 0.765 | 
19 | 38 | CCC(C)n1ncn(-c2ccc(N3CCN(c4ccc(OC[C@@H]5CO[C@@](Cn6cc(C)nc6C)(c6ccc(Cl)cc6Cl)O5)cc4)CC3)cc2)c1=O (some centres undefined) | 0.492 | 
20 |  | CCC(C)n1ncn(-c2ccc(N3CCN(c4ccc(OC[C@@H]5CO[C@@](Cn6cc(C(F)(F)F)nc6C)(c6ccc(Cl)cc6Cl)O5)cc4)CC3)cc2)c1=O (some centres undefined) | 0.441 | inhibition (INH) (Cytochrome P450 3A4 [2]): Not Active
21 | 7 | CCC(C)n1ncn(-c2ccc(N3CCN(c4ccc(OC[C@@H]5CO[C@@](Cn6nnnc6C)(c6ccc(Cl)cc6Cl)O5)cc4)CC3)cc2)c1=O (some centres undefined) | 0.101 | 
22 | 84 | CCC(C)n1ncn(-c2ccc(N3CCN(c4ccc(OCC5COC(Cn6cncn6)(c6ccc(Cl)cc6Cl)O5)cc4)CC3)cc2)c1=O (centres undefined) [ITRACONAZOLE] |  | Activity [4]: Active; inhibition at 5 µM (HUVEC [10]): 45%
23 | 18 | CCC(C)n1ncn(-c2ccc(N3CCN(c4ccc(OC[C@@H]5CO[C@@](Cn6nnnc6-c6ccccc6)(c6ccc(Cl)cc6Cl)O5)cc4)CC3)cc2)c1=O (some centres undefined) | 0.119 | 
24 |  | CCC(C)n1ncn(-c2ccc(N3CCN(c4ccc(OC[C@@H]5CO[C@@](Cn6cnc(C(F)(F)F)n6)(c6ccc(Cl)cc6Cl)O5)cc4)CC3)cc2)c1=O (some centres undefined) | 0.27 | Activity [4]: Active; inhibition (INH) (Cytochrome P450 3A4 [2]): Not Active
25 |  | CCC(C)n1ncn(-c2ccc(N3CCN(c4ccc(OC[C@@H]5CO[C@@](CC)(c6ccc(Cl)cc6Cl)O5)cc4)CC3)cc2)c1=O (some centres undefined) | 0.353 | inhibition (INH) (Cytochrome P450 3A4 [2]): Not Active
26 | 16 | CCC(C)n1ncn(-c2ccc(N3CCN(c4ccc(OC[C@@H]5CO[C@@](CN6CCOCC6)(c6ccc(Cl)cc6Cl)O5)cc4)CC3)cc2)c1=O (some centres undefined) | 1.18 | 
27 | 7 | CCc1nccn1C[C@@]1(c2ccc(Cl)cc2Cl)OC[C@@H](COc2ccc(N3CCN(c4ccc(-n5cnn(C(C)CC)c5=O)cc4)CC3)cc2)O1 (some centres undefined) | 0.224 | 
